The source of these data is ChEMBL document CHEMBL4219052, “Synthesis and biological evaluation of 6-substituted-5-fluorouridine ProTides” (Bioorg Med Chem, 2018).

One series has as its system MCF7. Kind of series: Cytotoxicity against human MCF7 cells after 72 hrs by MTS assay. It counts as functional, cell-based. Particulars: MCF7, 72 h. In outline: (§1)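 Commercial screen: tumour cells seeded at 0.5 to 100 x 10³ cells/well the day before dosing, then exposed 72 h to compound in duplicate, 9 serial 3.16-fold dilutions from 198 µM top concentration. MTS added for a further 4 h at 37 °C, absorbance read; IC50 taken as 50% inhibition of viability by curve fitting.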
For orientation: Tetrazolium dyes change colour on reduction, which living cells bring about.

In the next series the test system is SW-620. Kind of series: Cytotoxicity against human SW620 cells after 72 hrs by MTS assay. The format is functional, cell-based. The conditions noted are these: SW-620, 72 h. In outline: as §1
The next series has as its system MIA PaCa-2. Kind of series: Cytotoxicity against human MIAPaCa2 cells after 72 hrs by MTS assay. It counts as functional, cell-based. Particulars: MIA PaCa-2, 72 h. In outline:
as §1

In another series the test system is MV4-11. Briefly: Cytotoxicity against human MV411 cells after 72 hrs by MTS assay. The conditions noted are these: MV4-11, 72 h. The format is functional, cell-based. In outline: as §1
A further series concerns HEL 92.1.7. Kind of series: Cytotoxicity against human HEL 92.1.7 cells after 72 hrs by MTS assay. Particulars: HEL 92.1.7, 72 h. It counts as functional, cell-based. In outline:
as §1

The subject of another series is RL. Kind of series: Cytotoxicity against human RL cells after 72 hrs by MTS assay. It counts as functional, cell-based. In outline:
as §1

Series [1] is described as follows: Cytotoxicity against human Hs445 cells after 72 hrs by MTS assay. The format is functional, cell-based. Particulars: Hs 445, 72 h. In outline:
as §1

Series [2] deals with T1, Carboxypeptidase Y (Saccharomyces cerevisiae (strain ATCC 204508 / S288c) (Baker's yeast), UniProt P00729).
T1 sequence (P00729 whole entry): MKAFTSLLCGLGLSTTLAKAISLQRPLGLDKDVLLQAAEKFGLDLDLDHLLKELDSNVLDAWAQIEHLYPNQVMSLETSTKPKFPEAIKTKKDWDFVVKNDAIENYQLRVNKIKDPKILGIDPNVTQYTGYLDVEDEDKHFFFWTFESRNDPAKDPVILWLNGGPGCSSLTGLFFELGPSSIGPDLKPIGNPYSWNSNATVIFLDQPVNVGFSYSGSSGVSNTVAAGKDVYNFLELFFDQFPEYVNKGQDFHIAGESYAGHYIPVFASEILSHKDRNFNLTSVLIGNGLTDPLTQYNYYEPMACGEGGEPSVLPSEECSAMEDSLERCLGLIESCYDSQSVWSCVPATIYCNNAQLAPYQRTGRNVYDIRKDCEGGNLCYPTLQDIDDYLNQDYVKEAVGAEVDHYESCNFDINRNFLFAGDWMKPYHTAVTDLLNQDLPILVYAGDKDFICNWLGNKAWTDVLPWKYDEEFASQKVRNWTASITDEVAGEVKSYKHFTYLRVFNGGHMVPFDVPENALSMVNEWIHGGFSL
Kind of series: Prodrug activation assessed as yeast carboxypeptidase Y mediated diastereoisomer formation at pH 7.6 by 31P NMR analysis. In outline: (§2)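 ProTide (5.0 mg) dissolved in acetone-d6 (0.15 mL) plus Trizma buffer pH 7.6 (0.30 mL), treated with carboxypeptidase Y; conversion followed by ³¹P NMR over 14 h.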

Series [3] deals with T1, Carboxypeptidase Y. Briefly: Prodrug activation assessed as yeast carboxypeptidase Y mediated (2S)-2-((((2R,3S,4R,5R)-5-(6-azido-5-fluoro-2,4-dioxo-3,4-dihydropyrimidin-1(2H)-yl)-3,4-dihydroxytetrahydrofuran-2-yl)methoxy)(hydroxy)phosphorylamino)propanoic acid formation at pH 7.6 measured within 60 mins by 31P NMR analysis. Particulars: pH 7.6, 1 h. In outline: as §2
A short description of series [4]: Half life in acetone d6 at pH 7.6 Trizma buffer by 31P NMR analysis. The format is physicochemical. Particulars: Trizma buffer with acetone-d6, pH 7.6. In outline: as §2
The target of series [5] is T1, Carboxypeptidase Y. Kind of series: Prodrug activation assessed as yeast carboxypeptidase Y mediated (2S)-2-((((2R,3S,4R,5R)-5-(6-azido-5-fluoro-2,4-dioxo-3,4-dihydropyrimidin-1(2H)-yl)-3,4-dihydroxytetrahydrofuran-2-yl)methoxy)(phenoxy)phosphorylamino)propanoic acid formation at pH 7.6 measured within 10 mins by 31P NMR analysis. The conditions noted are these: pH 7.6, 10 min. In outline: as §2

The target in series [6] is Orotidine 5'-phosphate decarboxylase (Methanobacterium thermoautotrophicum, UniProt O26232). Briefly: Inhibition of Methanobacterium thermoautotrophicum ODCase. Also noted: species or system Methanothermobacter thermautotrophicus.
In series [7] the target is T2, Uridine 5'-monophosphate synthase (Homo sapiens, UniProt P11172).
T2 sequence (P11172 whole entry): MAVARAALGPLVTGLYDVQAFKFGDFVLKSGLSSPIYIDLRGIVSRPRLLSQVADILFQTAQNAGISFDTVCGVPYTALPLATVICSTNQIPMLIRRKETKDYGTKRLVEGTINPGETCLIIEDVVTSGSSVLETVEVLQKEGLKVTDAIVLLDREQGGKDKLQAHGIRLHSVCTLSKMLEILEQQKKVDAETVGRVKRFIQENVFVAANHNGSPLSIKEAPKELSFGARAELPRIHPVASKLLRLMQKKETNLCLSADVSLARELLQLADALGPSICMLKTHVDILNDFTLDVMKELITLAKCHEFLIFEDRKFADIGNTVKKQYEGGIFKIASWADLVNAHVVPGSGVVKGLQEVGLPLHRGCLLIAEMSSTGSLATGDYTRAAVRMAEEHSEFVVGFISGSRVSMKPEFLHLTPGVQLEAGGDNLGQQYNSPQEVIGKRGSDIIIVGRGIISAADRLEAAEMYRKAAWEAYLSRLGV
Briefly: Inhibition of human ODCase.

Another series relates to Chikungunya virus. Kind of series: Antiviral activity against Chikungunya virus infected in African green monkey Vero cells assessed as reduction in virus-induced cytopathic effect pretreated for 1 hr followed by viral infection measured after 3 days by crystal violet staining based assay. The format is functional, organism-based. A general note: Damage to the host cells serves as the signal in cytopathic effect assays.

The nature of series [8]: Cytotoxicity against African green monkey Vero cells measured after 3 days by CelltiterGlo luminescence assay. It counts as cell-based. Particulars: chlorocebus sabaeus. In outline:
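Vero cells seeded and left overnight; growth medium then replaced by serial compound dilutions, added in triplicate; medium-only wells defined 0% cytotoxicity. On day 3 cells were lysed and ATP content measured by luciferase luminescence (CellTiter-Glo); CC50 obtained from a 4-PL curve fit.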
A general note: In ATP-based viability assays light output follows the ATP content of the culture.

For series [9], the target named is T3, Orotidine 5'-phosphate decarboxylase (Saccharomyces cerevisiae S288c, UniProt P03962).
T3 sequence (P03962 whole entry): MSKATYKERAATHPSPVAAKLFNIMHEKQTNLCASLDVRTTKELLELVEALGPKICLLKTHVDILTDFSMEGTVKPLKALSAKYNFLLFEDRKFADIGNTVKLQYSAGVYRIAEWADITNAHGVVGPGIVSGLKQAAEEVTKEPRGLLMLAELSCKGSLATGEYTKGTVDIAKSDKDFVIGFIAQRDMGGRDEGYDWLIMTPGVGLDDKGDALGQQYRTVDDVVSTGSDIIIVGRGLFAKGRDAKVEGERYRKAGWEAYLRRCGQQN
Kind of series: Inhibition of yeast ODCase.

Each structure is given as a SMILES string.

Chain of Orotidine 5'-phosphate decarboxylase (Methanobacterium thermoautotrophicum, UniProt O26232) (O26232 whole entry): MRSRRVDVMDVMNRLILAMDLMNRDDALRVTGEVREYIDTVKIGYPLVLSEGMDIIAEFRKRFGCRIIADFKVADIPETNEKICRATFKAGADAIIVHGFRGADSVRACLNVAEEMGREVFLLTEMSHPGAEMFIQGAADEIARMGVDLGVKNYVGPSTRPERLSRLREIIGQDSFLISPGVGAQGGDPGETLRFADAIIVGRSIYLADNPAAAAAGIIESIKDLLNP

In the case of `CCCCCCOC(=O)[C@H](C)NP(=O)(OC[C@H]1O[C@@H](n2c(N=[N+]=[N-])c(F)c(=O)[nH]c2=O)[C@H](O)[C@@H]1O)Oc1ccccc1` (some centres not stated), the IC50 is more than 50 µM in the series with MCF7; 38 µM with SW-620; more than 50 µM with MIA PaCa-2; 9 µM in the series with MV4-11; 39 µM in the series on HEL 92.1.7; 20 µM with RL. In series [1], this compound gave an IC50 of 18 µM. In addition, the Drug metabolism at Carboxypeptidase Y [2] lay in the range of 3.64 to 3.82 ppm.

For `C[C@H](NP(=O)(O)OC[C@H]1O[C@@H](n2c(N=[N+]=[N-])c(F)c(=O)[nH]c2=O)[C@H](O)[C@@H]1O)C(=O)O`, the Drug metabolism on Carboxypeptidase Y [3] came to 7.17 ppm. This compound also gave a half-life in series [4] of less than 5 min.

Turning to `C[C@H](NP(=O)(OC[C@H]1O[C@@H](n2c(N=[N+]=[N-])c(F)c(=O)[nH]c2=O)[C@H](O)[C@@H]1O)Oc1ccccc1)C(=O)O` (some centres not stated), the Drug metabolism on Carboxypeptidase Y [5] lay in the range of 4.68 to 4.87 ppm.

Regarding `NC(=O)c1[nH]nc([C@@H]2O[C@H](CO)[C@@H](O)[C@H]2O)c1O` [PYRAZOFURIN], the results for the Ki in [6] and in series [7] were 6.2 µM and 0.017 µM, respectively.

For the compound `O=c1cnn([C@@H]2O[C@H](CO)[C@@H](O)[C@H]2O)c(=O)[nH]1` [6-AZAURIDINE], the 50% effective concentration (EC50) in the series with Chikungunya virus came to 0.468 µM. In series [8], this compound registered a CC50 at 72 h of more than 10 µM. Further, the figures for the inhibitory constant (Ki) in series [9] and in series [6] were 0.064 µM and 11 µM, respectively.

As usually defined, the IC50 is the point on the concentration scale where inhibition reaches its midpoint. Broadly, the half-life is the time needed for the level to fall by half in the phase considered. The term Ki denotes the equilibrium dissociation constant of an inhibitor or competing ligand from its target. By EC50 is commonly meant the concentration needed to bring the measured effect to its halfway point. In general, CC50 refers to the concentration that lowers cell viability or growth by half.
